Calls of active or inactive are those of the source. The calls are words filed in the database; no cut-off is given here.
Columns and labels:
[1] = tested on: Rattus norvegicus; test: Hypoglycemic activity in iv dosed rat measured after 1 hr by GOD-Perid method; type: functional
Outline: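 Fed female rats received the compound iv as its Na salt in 0.9% saline at four doses. Blood was sampled 1 h post-injection and glucose measured enzymatically (GOD-Perid). Changes were expressed as percent of the control group, and linear dose-response curves were fitted. ED50 is the dose for 50% reduction of the mean control value, with 95% confidence limits.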

[2] = tested on: Rattus norvegicus; test: Hypoglycemic activity in rat at 0.16 to 2.5 mg/kg, iv measured after 3 hrs by GOD-Perid method; type: functional, organism-based
Outline: (§1)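 Female rats in the fed state were injected iv with the Na salt dissolved in 0.9% saline at four graded doses. Blood samples were taken at 1 and 3 h, and glucose was determined enzymatically by the GOD-Perid method. Effects were expressed relative to the control group (percent control value).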

[3] = tested on: Rattus norvegicus; test: Hypoglycemic activity in rat at 20 to 375 mg/kg, iv measured after 3 hrs by GOD-Perid method; type: functional, organism-based; outline: as §1
[4] = tested on: Rattus norvegicus; test: Hypoglycemic activity in rat at 40 to 937.5 mg/kg, iv measured after 3 hrs by GOD-Perid method; type: functional, organism-based; outline: as §1
[5] = tested on: Rattus norvegicus; test: Toxicity in rat assessed as suvival at 937.5 mg/kg, iv; type: organism-based; parameters: dose 937.5 mg/kg, route intravenous; conditions: in vivo
Outline: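 Survival was recorded in fed female rats after iv injection of the Na salt in 0.9% saline as the top dose of a four-dose series. Blood glucose was sampled at 1 and 3 h.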

[6] = tested on: Rattus norvegicus; test: Hypoglycemic activity in rat at 0.0064 to 0.1 mg/kg, iv measured after 3 hrs by GOD-Perid method; type: functional, organism-based; outline: as §1
[7] = tested on: Rattus norvegicus; test: Hypoglycemic activity in rat at 9.6 to 150 mg/kg, iv measured after 3 hrs by GOD-Perid method; type: functional, organism-based; outline: as §1

With `COc1ccc(F)cc1[C@@H](C)NC(=O)Cc1ccc(S(=O)(=O)Nc2ncc(CC(C)C)cn2)cc1` the ED50 [1] was 0.81 mg/kg and the Activity [2] was “inactive”.
`COc1ccc(F)cc1[C@H](C)NC(=O)Cc1ccc(C(=O)O)cc1` was tested, and the Activity [3] was “inactive” and the ED50 [1] was 63.9 mg/kg.
For `COc1ccc(F)cc1[C@@H](C)NC(=O)Cc1ccc(C(=O)O)cc1`, the ED50 [1] was 1180 mg/kg, the Activity [4] was “inactive” and the Activity [5] was “Toxic”.
For `COc1ccc(F)cc1[C@H](C)NC(=O)Cc1ccc(S(=O)(=O)Nc2ncc(CC(C)C)cn2)cc1` [GLIFLUMIDE], the Activity [6] was “inactive” and the ED50 [1] was 0.02 mg/kg.
`COCCOc1cnc(NS(=O)(=O)c2ccccc2)nc1` [GLYMIDINE] was tested, and the Activity [7] was “inactive” and the ED50 [1] was 69.7 mg/kg.
